From ChEMBL document CHEMBL3286129, “Optimization of peptidomimetic boronates bearing a P3 bicyclic scaffold as proteasome inhibitors” (Eur J Med Chem, 2014)
Active and inactive are the calls of the source. No cut-off for these calls is given here.

Assays:
[1] = molecular target: Proteasome Macropain subunit (Homo sapiens) (UniProt P49721); assay: Inhibition of trypsin-like activity of 20S proteasome in human erythrocytes using Boc-Leu-Arg-Arg-AMC as substrate by fluorescence assay; format: cell-based
Method in brief: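 Human 20S proteasome 0.0025 mg/mL at 30 °C in 50 mM Tris pH 7.4, 50 mM NaCl, 0.5 mM EDTA, 0.03% SDS, 7.5% DMSO. Varied inhibitor concentrations; AMC release monitored continuously for 10 min, ex 380/em 460 nm. Ki derived from progress-curve IC50 fit.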

Chymotrypsinogen A = Chymotrypsinogen A (Bos taurus, UniProt P00766); assay: Inhibition of bovine pancreatic alpha-chymotrypsin using Suc-Leu-Leu-Val-Tyr-AMC as substrate by fluorescence assay
Method in brief: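 Enzyme incubated at 20 °C in 50 mM Tris pH 8.0, 100 mM NaCl, 5 mM EDTA, 7.5% DMSO with varied inhibitor concentrations. Substrate hydrolysis followed for 10 min. Ki from progress curves; mean of three determinations.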

[2] = molecular target: T1, Proteasome Macropain subunit MB1 (Homo sapiens, UniProt P28074); assay: Inhibition of chymotrypsin-like activity of 20S proteasome in human erythrocytes using Suc-Leu-Leu-Val-Tyr-AMC as substrate by fluorescence assay
T1 sequence (P28074 whole entry): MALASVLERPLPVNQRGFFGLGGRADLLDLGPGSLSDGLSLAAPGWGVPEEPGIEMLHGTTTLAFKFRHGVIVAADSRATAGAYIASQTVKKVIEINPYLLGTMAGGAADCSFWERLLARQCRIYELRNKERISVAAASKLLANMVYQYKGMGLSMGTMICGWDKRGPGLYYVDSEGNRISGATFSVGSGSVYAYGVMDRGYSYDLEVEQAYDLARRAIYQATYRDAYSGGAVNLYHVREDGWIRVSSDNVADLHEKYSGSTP

[3] = Cytotoxicity against human melanoma cells assessed as cell growth at 10 uM relative to control; format: functional; conditions: read-out: Activity
Method in brief: (§1)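 Single-concentration screen against a panel of human cancer cell lines. Each value is the mean percent growth across the cell lines of that tumour subpanel.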

[4] = Cytotoxicity against human colon cancer cells assessed as cell growth at 10 uM relative to control; format: functional; conditions: Cancer cell lines, read-out: Activity; method in brief: as §1
[5] = Cytotoxicity against human CNSC cells assessed as cell growth at 10 uM relative to control; format: functional; conditions: read-out: Activity; method in brief: as §1
Proteasome component C5 = molecular target: T2, Proteasome component C5 (Homo sapiens, UniProt P20618); assay: Inhibition of PGPH-like activity of 20S proteasome in human erythrocytes using Z-Leu-Leu-Glu-AMC as substrate by fluorescence assay
T2 sequence (P20618 whole entry): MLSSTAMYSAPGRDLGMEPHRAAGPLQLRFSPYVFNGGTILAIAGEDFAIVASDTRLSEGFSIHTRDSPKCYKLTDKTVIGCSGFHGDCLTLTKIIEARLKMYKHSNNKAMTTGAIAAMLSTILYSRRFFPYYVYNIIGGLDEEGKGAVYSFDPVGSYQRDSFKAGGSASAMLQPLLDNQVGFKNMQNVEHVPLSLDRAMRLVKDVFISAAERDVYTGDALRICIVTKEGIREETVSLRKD
Method in brief: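 Human 20S proteasome 0.004 mg/mL, 30 °C, 50 mM Tris pH 7.5 with 25 mM KCl, 10 mM NaCl, 1 mM MgCl2, 0.03% SDS, 5% DMSO. Ki from 4-parameter IC50 fit of progress curves, corrected to zero substrate via Km. Mean of three.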

[6] = Cytotoxicity against human NSCLC cells assessed as cell growth at 10 uM relative to control; format: functional; conditions: read-out: Activity; method in brief: as §1
[7] = Cytotoxicity against human prostate cancer cells assessed as cell growth at 10 uM relative to control; format: functional; conditions: Cancer cell lines, read-out: Activity; method in brief: as §1
[8] = Cytotoxicity against human ovarian cancer cells assessed as cell growth at 10 uM relative to control; format: functional; conditions: Cancer cell lines, read-out: Activity; method in brief: as §1
[9] = Cytotoxicity against human breast cancer cells assessed as cell growth at 10 uM relative to control; format: functional; conditions: Cancer cell lines, read-out: Activity; method in brief: as §1
[10] = Cytotoxicity against human leukemia cells assessed as cell growth at 10 uM relative to control; format: functional; conditions: read-out: Activity; method in brief: as §1
[11] = Cytotoxicity against human renal cancer cells assessed as cell growth at 10 uM relative to control; format: functional; conditions: Cancer cell lines, read-out: Activity; method in brief: as §1
[12] = molecular target: T3, Proteasome Macropain subunit MB1 (Homo sapiens) (UniProt P28074); assay: Inhibition of chymotrypsin-like activity of 20S proteasome in human erythrocytes using Suc-Leu-Leu-Val-Tyr-AMC as substrate at 20 uM by fluorescence assay relative to control
T3 sequence (whole entry): T1 sequence (P28074 whole entry)
Method in brief: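 Single inhibitor concentration, equivalent DMSO as negative control. AMC fluorescence read at ex 380/em 460 nm; percent inhibition of ChT-L activity.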

[13] = molecular target: Proteasome component C5 (Homo sapiens) (UniProt P20618); assay: Inhibition of PGPH-like activity of 20S proteasome in human erythrocytes using Z-Leu-Leu-Glu-AMC as substrate at 20 uM by fluorescence assay relative to control
Method in brief: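 Single-concentration screen of PGPH activity. Human 20S proteasome (0.004 mg/mL) at 30 °C in 50 mM Tris pH 7.5 with 25 mM KCl, 10 mM NaCl, 1 mM MgCl2, 0.03% SDS, 5% DMSO; equivalent DMSO as control. AMC fluorescence at ex 380/em 460 nm.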

Proteasome Macropain subunit (Homo sapiens), sequence (P49721 whole entry): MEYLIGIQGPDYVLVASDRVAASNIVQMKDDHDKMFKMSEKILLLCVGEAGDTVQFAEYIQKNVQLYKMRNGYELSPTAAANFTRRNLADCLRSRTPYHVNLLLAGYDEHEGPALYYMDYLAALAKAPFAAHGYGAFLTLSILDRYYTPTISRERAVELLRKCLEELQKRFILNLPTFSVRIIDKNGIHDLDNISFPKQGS

inhibition [1]	Ki (Chymotrypsinogen A)	Ki [2]	Ki (Proteasome component C5)	inhibition [12] [%]	Ki ([2]; read-out: Ki) [µM]	inhibition [13] [%]	Ki (Chymotrypsinogen A; read-out: Ki) [µM]	Compound	growth at 10 µM [3] [%]	growth at 10 µM [4] [%]	growth at 10 µM [5] [%]	growth at 10 µM [6] [%]	growth at 10 µM [7] [%]	growth at 10 µM [8] [%]	growth at 10 µM [9] [%]	growth at 10 µM [10] [%]	growth at 10 µM [11] [%]
inactive	Not Active							CC(C)C[C@H](NC(=O)Cn1cc(Br)c2ncccc2c1=O)B(O)O									
inactive	Not Active	Not Active	Not Active	> 40				COc1cc2ccn(CC(=O)N[C@@H](CC(C)C)B(O)O)c(=O)c2cc1OC	104	104	99.6	102	100	103	99	98.8	98.5
inactive	Not Active	Not Active	Not Active	> 40				CC(C)C[C@H](NC(=O)CCn1cc(Br)c2ncccc2c1=O)B(O)O									
inactive	Not Active				0.08	44		CC(C)CCNC(=O)CCn1cc(Br)c2ncccc2c1=O									
inactive			Not Active		4.57			CC(C)CCNC(=O)CCn1ccc2ncccc2c1=O									
inactive	Not Active							CC(C)C[C@H](NC(=O)Cn1ccc2ncccc2c1=O)B(O)O									
inactive				> 40	0.49		9.11	CC(C)C[C@H](NC(=O)Cn1ccc2ccccc2c1=O)B(O)O	43.5	57.9	71	75.6	80.2	86.7	51.3	23.1	39.8
